Assay results as given in ChEMBL document CHEMBL1145496 (Antimicrob Agents Chemother, 2007).
Values after ≈ are worked out from the molar mass of the structure shown.

Legend:
Format in all cases: functional
[1] = tested on: Enterococcus faecalis; assay: Antimicrobial activity against vancomycin A-resistant Enterococcus faecalis TX2784 isolate by agar dilution method
Summary of the method: (§1)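 Agar dilution MIC on Mueller-Hinton agar II per CLSI, standard inoculum 10⁴ CFU/spot; drug dissolved in 9.9% glacial acetic acid plus 1% DMSO. Control strains E. faecalis ATCC 29212, S. aureus ATCC 29213, E. coli 25922.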

[2] = tested on: Enterococcus faecalis; assay: Antimicrobial activity against beta-lactamase producing Enterococcus faecalis TX0630 isolate at 10^4 CFU/spot
Summary of the method: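 Agar dilution MIC on Mueller-Hinton agar II following CLSI recommendations, with a standard inoculum of 10⁴ CFU/spot. Drug was diluted in 9.9% glacial acetic acid plus 1% DMSO. Control strains were E. faecalis ATCC 29212, S. aureus ATCC 29213 and E. coli 25922. Isolates were recovered from −80°C frozen stocks.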

[3] = tested on: Enterococcus faecalis; assay: Antimicrobial activity against beta-lactamase producing vancomycin-resistant Enterococcus faecalis TX0614 isolate at 10^7 […]
Summary of the method: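 High-inoculum MIC by broth dilution in Mueller-Hinton broth at 10⁷ CFU/ml (per ml in broth, not per spot).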

[4] = tested on: Enterococcus faecalis; assay: Antimicrobial activity against beta-lactamase producing vancomycin-resistant Enterococcus faecalis isolates by agar dilution method; summary of the method: as §1
[5] = tested on: Enterococcus faecalis; assay: Antimicrobial activity against beta-lactamase producing vancomycin-resistant Enterococcus faecalis TX0638 isolate at 10^4 CFU/spot; summary of the method: as §1
[6] = tested on: Enterococcus faecalis; assay: Antimicrobial activity against beta-lactamase producing vancomycin-resistant Enterococcus faecalis TX0614 isolate at 10^4 CFU/spot; summary of the method: as §1
[7] = tested on: Enterococcus faecalis; assay: Bactericidal activity against vancomycin B-resistant Enterococcus faecalis TX2484 isolate assessed as decrease in viable count after 24 hrs
Summary of the method: (§2)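 Time-kill in 20 ml BHI broth, starting inoculum 10⁷ CFU/ml from overnight culture. Viable counts at 0, 4 and 24 h by plating on BHI agar after centrifuging 1-ml samples and resuspending in 0.9% saline to remove carryover. Detection limit 10 CFU/ml. Bactericidal = ≥3-log₁₀ CFU/ml drop over 0–24 h. Two to four runs per strain.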

[8] = tested on: Enterococcus faecalis; assay: Antimicrobial activity against beta-lactamase producing Enterococcus faecalis TX0630 isolate by agar dilution method; summary of the method: as §1
[9] = tested on: Enterococcus faecalis; assay: Antimicrobial activity against Enterococcus faecalis TX0645 isolate at 10^4 CFU/spot; summary of the method: as §1
[10] = tested on: Enterococcus faecalis; assay: Bactericidal activity against vancomycin A-resistant Enterococcus faecalis TX2784 isolate assessed as decrease in viable count after 24 hrs; summary of the method: as §2
[11] = tested on: Enterococcus faecalis; assay: Antimicrobial activity against beta-lactamase producing Enterococcus faecalis TX5070 isolate by agar dilution method
Summary of the method: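 Starting inoculum was 10⁴ CFU/spot, and E. faecalis ATCC 29212 served as control. Drug was diluted in 9.9% glacial acetic acid plus 1% DMSO.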

[12] = tested on: Enterococcus faecalis; assay: Antimicrobial activity against vancomycin B-resistant Enterococcus faecalis TX2484 isolate by agar dilution method; summary of the method: as §1
[13] = tested on: Enterococcus faecalis; assay: Antimicrobial activity against beta-lactamase producing vancomycin-resistant Enterococcus faecalis TX0921 isolate at 10^4 CFU/spot; summary of the method: as §1

SMILES | MIC [1] [µg/mL] | MIC [2] [µg/mL] | MIC [3] [µg/mL] | MIC50 [4] [µg/mL] | MIC90 [4] [µg/mL] | MIC [5] [µg/mL] | MIC [6] [µg/mL] | log10CFU/ml [7] | MIC [8] [µg/mL] | MIC [9] [µg/mL] | log10CFU/ml [10] | MIC [11] [µg/mL] | MIC [12] [µg/mL] | MIC [13] [µg/mL]
Nc1nc(/C(=N/O)C(=O)N[C@@H]2C(=O)N3C(C(=O)O)=C(/C=C4\CCN([C@@H]5CCNC5)C4=O)CS[C@H]23)ns1 [CEFTOBIPROLE] | 0.25 (≈ 0.468 µM) | 0.125 (≈ 0.234 µM) | 2 (≈ 3.74 µM) | 0.25 (≈ 0.468 µM) | 1 (≈ 1.87 µM) | 0.25 (≈ 0.468 µM) | 1 (≈ 1.87 µM) | >3 | 0.25 (≈ 0.468 µM) | 0.25 (≈ 0.468 µM) | >3 | 0.125 (≈ 0.234 µM) | 0.5 (≈ 0.935 µM) | 0.25 (≈ 0.468 µM)
CN[C@H](CC(C)C)C(=O)N[C@H]1C(=O)N[C@@H](CC(N)=O)C(=O)N[C@H]2C(=O)N[C@H]3C(=O)N[C@H](C(=O)N[C@H](C(=O)O)c4cc(O)cc(O)c4-c4cc3ccc4O)[C@H](O)c3ccc(c(Cl)c3)Oc3cc2cc(c3O[C@@H]2O[C@H](CO)[C@@H](O)[C@H](O)[C@H]2O[C@H]2C[C@](C)(N)[C@H](O)[C@H](C)O2)Oc2ccc(cc2Cl)[C@H]1O [VANCOMYCIN] | > 256 |  |  |  |  |  |  |  | 0.5 (≈ 0.345 µM) |  |  | 8 (≈ 5.52 µM) | > 256 | 
CC1(C)S[C@@H]2[C@H](NC(=O)[C@H](N)c3ccccc3)C(=O)N2[C@H]1C(=O)O [AMPICILLIN] | 0.5 (≈ 1.43 µM) |  |  |  |  |  |  |  | 1 (≈ 2.86 µM) |  |  |  | 0.5 (≈ 1.43 µM) | 
